KDM4C inh: KDM4C (human) demethylase inhibition. Q9H3R0. GST-KDM4C 2-372, H3K9me3 peptide, LANCE TR-FRET. inhibition, % at 12.5 µM. actives 0.15% (n = 96,000);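 active means mean replicate inhibition above about 25%, with at least 55% of replicates also reaching it, limit read from the data, passing the limit was not always enough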
Target sequence (Q9H3R0 2-372 limits assumed): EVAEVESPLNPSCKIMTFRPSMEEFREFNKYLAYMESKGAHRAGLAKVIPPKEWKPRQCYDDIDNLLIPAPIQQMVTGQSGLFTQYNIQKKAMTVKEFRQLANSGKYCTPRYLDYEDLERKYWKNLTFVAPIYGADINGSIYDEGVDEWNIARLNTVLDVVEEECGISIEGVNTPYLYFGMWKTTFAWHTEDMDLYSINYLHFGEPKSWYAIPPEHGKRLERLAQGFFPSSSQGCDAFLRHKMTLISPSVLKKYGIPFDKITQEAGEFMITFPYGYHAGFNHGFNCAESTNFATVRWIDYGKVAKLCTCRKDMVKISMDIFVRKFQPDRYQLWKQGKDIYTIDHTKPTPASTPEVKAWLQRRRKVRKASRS
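Material: GST-tagged GASC-1 (JMJD2C) catalytic fragment, aa 2-372. Input: enzyme final amount 10 nM. Medium: HEPES buffer, pH 7.5, plus ascorbate. Reagent: H3K9me3 peptide substrate, Fe(II), 2-oxoglutarate. Doses: single dose. Times: reaction 30 min RT, detection step 1 h RT. Measured by: LANCE TR-FRET. Evaluation: Fall in 671/618 emission ratio as inhibition.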
T cruzi growth-1: inhibitors of T. cruzi proliferation | T. cruzi beta-gal in NIH3T3, GalScreen luminescence, 90 h | inhibition, % at 8.34 µM | actives 5.9% (n = 77,000);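 active means mean inhibition above about 93%, with at least 55% of replicates each passing it, limit read from the data, passing the limit was not always enough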
IDH1 mut inh: IDH1 R132H (human) inhibition. O75874. IDH1 R132H reductase, diaphorase/resazurin fluorescence, 60 min. inhibition, % at 10 µM. actives 0.18% (n = 70,000). AID 624101; in the data active means inhibition above about 34%;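 further: 0% = DMSO and 100% = no enzyme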
Pf Dd2 growth: P. falciparum Dd2 growth inhibition | activity change, % at 10 µM | AID 1159554 | actives 2.3% (n = 94,000) | SYBR Green, 72 h; stronger effect = lower value; in the data active means activity change below about -80%
T cruzi growth-2: blocks T. cruzi growth in NIH3T3 host cells; T. cruzi beta-gal in NIH3T3, GalScreen luminescence, 90 h; shares compounds with T cruzi growth-1; inhibition, % at 8.35 µM; actives 72% (n = 5,600); AID 651739;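 active means mean replicate inhibition above about 95% and at least 55% of replicates individually reaching it, limit read from the data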
T cruzi growth-3: blocks T. cruzi growth in NIH3T3 host cells; shares compounds with T cruzi growth-1; T. cruzi beta-gal in NIH3T3, GalScreen luminescence, 90 h; inhibition, % at 2.09 µM; actives 21% (n = 5,600);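 active means mean inhibition above about 95%, with at least 55% of replicates also reaching it, limit read from the data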;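 further: plate controls were neutral control median for no effect and positive control median for full effect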
3T3 cytotox: kills mouse NIH/3T3 fibroblasts. actives 14% (n = 5,600). shares compounds with T cruzi growth-1. AID 651742. cytotoxicity (signal decrease), % at 8.35 µM. NIH/3T3 viability, CellTiter-Glo ATP luminescence, 90 h;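 active means mean signal decrease across replicates above about 35% based on untreated-well scatter, with enough replicates individually passing, limit read from the data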;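 further: 0% = median of neutral control wells and 100% = median of positive control wells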
NIH3T3 tox 2: kills mouse NIH/3T3 fibroblasts. NIH/3T3 viability, CellTiter-Glo ATP luminescence, 90 h. shares compounds with T cruzi growth-1. inhibition, % at 24.9 µM. actives 56% (n = 5,600);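 active means mean loss of cell viability signal at or above a set limit, and enough replicates individually reaching it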;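 further: 0% = median of neutral control wells and 100% = median of positive control wells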
Starred values were filed as active, the others as inactive; ? = inconclusive; · = no result given; + = active, no number. Hits are enriched below; roughly 5.9% of the tested compounds scored in any of these assays.

SMILES | KDM4C inh | T cruzi growth-1 | IDH1 mut inh | Pf Dd2 growth | T cruzi growth-2 | T cruzi growth-3 | 3T3 cytotox | NIH3T3 tox 2
COc1ccc2c3c([nH]c2c1)[C@H](CO)N(C(=O)CN(C)C)CC31CCN(Cc2ccncc2)CC1 | 2 | · | · | -56 | · | · | · | ·
COc1cccc(-c2ccc3c(c2)O[C@@H](CN(C)C(=O)C2CC2)[C@@H](C)CN([C@@H](C)CO)S3(=O)=O)c1 | 0 | 105* | · | -21 | 79 | 61 | 16 | 45*
CC=Cc1ccc2n(c1=O)C[C@H]1[C@H](CO)[C@@H](C(=O)NCc3ccccn3)[C@@H]2N1C (mixture of isomers) | 1 | + | · | · | -18 | 33 | -3 | -14
Cc1ccc(S(=O)(=O)Nc2ccc3c(c2)C(=O)N([C@H](C)CO)C[C@H](C)[C@@H](CN(C)C(=O)Nc2ccccc2)OCCCC[C@@H](C)O3)cc1 | 0 | -98 | 0 | -18 | · | · | · | ·
Cc1noc(C)c1S(=O)(=O)N(C)C[C@H]1OCCCC[C@@H](C)Oc2ccc(NC(=O)Nc3ccc(C(F)(F)F)cc3)cc2C(=O)N([C@H](C)CO)C[C@@H]1C | -2 | 110* | -1 | -53 | 108* | 102* | 7 | 32*
C[C@H](CO)N1C[C@H](C)[C@H](CN(C)C(=O)OCc2ccccc2)OCc2cn(nn2)CCCC1=O | 0 | 49 | 0 | 14 | · | · | · | ·
CS(=O)(=O)N1CCCCN2[C@H](CO)[C@H](c3ccc(C#Cc4ccccn4)cc3)[C@@H]2C1 | 0 | 113* | · | -8 | 89 | 48 | 0 | 12
CNC[C@H]1OCCCC[C@@H](C)Oc2ccc(NC(=O)Cc3ccccc3)cc2C(=O)N([C@@H](C)CO)C[C@H]1C | 2 | ? | · | -1 | -3 | -3 | -14 | -36
C[C@H](CO)N1C[C@H](C)[C@H](CN(C)C(=O)Nc2cccc(C(F)(F)F)c2)OCc2ccccc2-c2c(n(C)c3ccccc23)C1=O | -3 | · | · | -53 | · | · | · | ·
CCN(C[C@H]1[C@H](c2ccc(-c3cccnc3)cc2)[C@H](CO)N1C(C)=O)C(C)=O | 4 | 1 | · | 4 | · | · | · | ·
COc1ccccc1S(=O)(=O)N(C)C[C@H]1Oc2cc(/C=C/c3ccccc3)ccc2S(=O)(=O)N([C@@H](C)CO)C[C@@H]1C | 5 | 128* | -1 | -58 | 100* | 101* | ? | 39*
Cc1ccccc1-c1ccc([C@H]2[C@@H](CO)N3CCCCN(C(=O)c4cccnc4)C[C@H]23)cc1 | -1 | 99* | · | 26 | 97* | 47 | 18 | 9
Cc1ccc(S(=O)(=O)Nc2ccc3c(c2)C(=O)N([C@@H](C)CO)C[C@H](C)[C@H](CN(C)S(=O)(=O)c2ccc(C)cc2)OCCCC[C@H](C)O3)cc1 | 6 | 104* | · | -68 | 105* | 84 | -12 | -8
CS(=O)(=O)N1[C@@H](C#N)[C@@H](c2ccc(C#CC3CC3)cc2)[C@@H]1CO | -2 | 103* | · | -28 | 107* | ? | -22 | 16
CCC(=O)Nc1ccc2c(c1)OC[C@@H](C)N(Cc1ccncc1)C[C@@H](C)[C@@H](OC)CN(C)C2=O | 1 | 50 | 0 | -15 | · | · | · | ·
COc1ccc(NC(=O)N(C)C[C@@H]2Oc3ncc(-c4cccc(C(F)(F)F)c4)cc3C(=O)N([C@H](C)CO)C[C@@H]2C)cc1 | 0 | 103* | -1 | -40 | 98* | 60 | 19 | 46*
CCCCC[C@H](O)/C=C/[C@H]1C(=O)C=C[C@@H]1C/C=C\CCCC(=O)O | · | · | 1 | · | · | · | · | ·
CC(C)C#Cc1ccc([C@H]2[C@@H](C#N)N(C(=O)C3CC3)[C@H]2CO)cc1 | 0 | 92 | · | -30 | · | · | · | ·
C[C@@H]1CN([C@@H](C)CO)S(=O)(=O)c2ccc(-c3ccccc3)cc2O[C@@H]1CN(C)C(=O)Nc1ccccc1F | 3 | -78 | · | -28 | · | · | · | ·
CCCC#Cc1ccc2c(c1)O[C@H](CN(C)C(=O)CC1CC1)[C@H](C)CN([C@H](C)CO)S2(=O)=O | 1 | 57 | 2 | -39 | · | · | · | ·
